# ChEMBL document CHEMBL4052605, “Lissoclibadin 1, a Polysulfur Aromatic Alkaloid from the Indonesian Ascidian Lissoclinum cf. badium, Induces Caspase-Dependent Apoptosis in Human Colon Cancer Cells and Suppresses Tumor Growth in Nude Mice” (J Nat Prod, 2017)
# Tests used:
# HCT-15 = experiment: Antiproliferative activity against human HCT15 cells after 24 hrs by WST-1 assay; format: functional, cell-based; conditions: HCT-15, 24 h
# In short: (§1)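 WST-1 viability assay. Cells seeded at 5 × 10^3 per well and grown 24 h, then given lissoclibadins at 0.1−40 μM (etoposide 1.0−100 μM) in triplicate for 24 h. WST-1 added and absorbance read 4 h later at 450 nm, background subtracted at 650 nm. Viability expressed as % of control; IC50 taken as 50% inhibition of viability. Three experiments, mean ± SD.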
# HeLa S3 = experiment: Antiproliferative activity against human HeLaS3 cells after 24 hrs by WST-1 assay; format: functional, cell-based; conditions: HeLa S3, 24 h; in short: as §1
Structure (SMILES),IC50 (HCT-15) [µM],IC50 (HeLa S3) [µM]
COc1cc(CCN(C)C)c2sc3c(O)c(OC)cc(CCN(C)C)c3ssc2c1O [LISSOCLIBADIN 4],17.2,17.8
COc1cc([C@@H]2c3cc4c(cc3[C@@H](O[C@@H]3O[C@@H]5CO[C@@H](C)O[C@H]5[C@H](O)[C@H]3O)[C@H]3COC(=O)[C@H]23)OCO4)cc(OC)c1O [ETOPOSIDE],19.7,43.1
